The values that follow come from ChEMBL document CHEMBL4002546, “Evaluation of 7-arylaminopyrazolo[1,5-a]pyrimidines as anti-Plasmodium falciparum, antimalarial, and Pf-dihydroorotate dehydrogenase inhibitors” (Eur J Med Chem, 2017).

In series [1] the test system is Plasmodium falciparum. The series is described as follows: Antiplasmodial activity against chloroquine-resistant Plasmodium falciparum W2 infected in human A+ erythrocytes assessed as inhibition of [3H]-hypoxanthine incorporation after 42 hrs by beta counting method. The class given is functional, cell-based. In a few lines: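 W2 parasites cultured at 37 °C in A+ human erythrocytes in RPMI 1640 with 10% A+ human serum, under low O2 (3% O2, 5% CO2). Compound dilutions were tested at 1% parasitemia and 1% haematocrit. [3H]-hypoxanthine uptake was read by beta counting after 42 h. IC50 was derived by curve fitting relative to drug-free controls.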

The subject of series [2] is Plasmodium falciparum. The series can be described thus: Antiplasmodial activity against chloroquine-resistant Plasmodium falciparum W2 infected in human A+ erythrocytes by HRP2 detection based ELISA. The class given is functional, cell-based. In a few lines:
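W2 blood-stage culture in A+ human erythrocytes in RPMI 1640 with 10% A+ human serum at 37 °C, under 3% O2/5% CO2. Growth was read with monoclonal antibodies against histidine- and alanine-rich protein II (HRPII). IC50 was estimated by curve fitting against drug-free controls.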

Series [3] can be described thus: Cytotoxicity against African green monkey BGM cells assessed as lethality after 24 hrs by neutral red dye based assay. The class given is cell-based. Conditions: chlorocebus aethiops, read-out: MLD50. In outline:
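BGM monkey kidney cells grown in RPMI 1640 with 10% heat-inactivated foetal serum and gentamicin. Cells were seeded at 1 × 10⁵ cells/mL and left 18 h to adhere. Compounds were added across a 1000–1 dilution range for 24 h at 37 °C in 5% CO2. Cells took up neutral red for 2 h, were fixed with formaldehyde/CaCl2 and extracted with alcohol-acetic acid, then read at A540. Viability is % of untreated cells; MLD50 was calculated from this.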

Series [4] is described as follows: Selectivity index, ratio of MLD50 for african green monkey BGM cells to IC50 for chloroquine-resistant Plasmodium falciparum W2 infected in human A+ erythrocytes by [3H]-hypoxanthine incorporation assay. Conditions: read-out: Selectivity Index. The format is toxicity, cell-based.
Series [5] can be described thus: Selectivity index, ratio of MLD50 for african green monkey BGM cells to IC50 for chloroquine-resistant Plasmodium falciparum W2 infected in human A+ erythrocytes by HRP2 ELISA assay. Conditions: read-out: Selectivity Index. The format is toxicity, cell-based.
Series [6] concerns the target Dihydroorotate dehydrogenase (quinone), mitochondrial (Homo sapiens) (UniProt Q02127). The series can be described thus: Inhibition of recombinant human DHODH assessed as residual activity at 50 uM using L-dihydroorotate as substrate by DCIP-based colorimetric assay relative to control. In outline: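 Recombinant human DHODH at 20 nM final, in 50 mM Tris pH 8.15 with 150 mM KCl and 0.1% Triton X-100. Substrate was 1 mM L-dihydroorotate, with CoQ0 as acceptor and DCIP as dye. DCIP reduction was followed at 610 nm for 60 s at 25 °C, against a no-enzyme reference. Four replicates per concentration; activity is % of the uninhibited control.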

The nature of series [7]: Inhibition of N-terminally truncated Plasmodium falciparum SUMO-tagged DHODH (159 to 569 residues) expressed in Escherichia coli BL21(DE3) using L-dihydroorotate as substrate by DCIP-based colorimetric assay. In a few lines:
(§1)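 Recombinant PfDHODH expressed in E. coli BL21(DE3) from a SUMO-His construct, IPTG-induced. Purified by Ni-NTA, then ULP1 tag cleavage, then size exclusion. Activity measured as continuous DCIP reduction at 600 nm over 60 s at 25 °C. Reaction: 50 mM Tris pH 8.15, 150 mM KCl, 0.1% Triton X-100, 1 mM L-dihydroorotate, 100 µM CoQ₀, 60 µM DCIP, 50 nM enzyme. Four replicates per concentration; activity relative to no-inhibitor control. IC50 from nonlinear fit.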

The test system of series [8] is Plasmodium falciparum. The series can be described thus: Inhibition of N-terminally truncated Plasmodium falciparum SUMO-tagged DHODH (159 to 569 residues) expressed in Escherichia coli BL21(DE3) assessed as residual activity at 50 uM using L-dihydroorotate as substrate by DCIP-based colorimetric assay relative to control. In a few lines:
as §1

Series [9] deals with Plasmodium falciparum. The series is described as follows: Antiplasmodial activity against chloroquine-resistant Plasmodium falciparum W2 infected in human A+ erythrocytes after 48 hrs by SYBR Green based fluorescence assay. The format is functional, cell-based. Conditions: W2, 48 h. In a few lines: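 W2 parasites kept at 37 °C in A+ human red cells in RPMI 1640 with 10% A+ human serum, under 3% O2/5% CO2/91% N2. Serial dilutions were run at 0.5% parasitemia and 2% haematocrit for 48 h at 37 °C. Cells were lysed in Tris/EDTA/saponin/Triton buffer with SYBR Safe for 30 min in the dark, then read at ex 485/em 535 nm. IC50 was curve-fitted against drug-free controls.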

Series [10] is described as follows: Solubility of the compound at >100 uM. The format is physicochemical.
A short description of series [11]: Selectivity index, ratio of MLD50 for african green monkey BGM cells to IC50 for chloroquine-resistant Plasmodium falciparum W2 infected in human A+ erythrocytes by SYBR Green based fluorescence assay. The class given is toxicity, cell-based.
The test system of series [12] is Plasmodium berghei. The series can be described thus: Antimalarial activity against Plasmodium berghei NK65 infected in mouse assessed as reduction in parasitemia at 5 mg/kg, po administered daily for 3 consecutive days starting 24 hrs post inoculum challenge containing parasitized red blood cells measured on day 5 by giemsa staining based microscopic method. The format is functional. In outline:
(§2)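 P. berghei NK65 maintained by weekly blood passage. Mice inoculated i.p. with 1 × 10⁶ infected erythrocytes, randomized after ~24 h into groups of five. Oral dosing at 5 mg/kg once daily for 3 days, freshly diluted in 3% DMSO in RPMI; vehicle and amodiaquine controls. Parasitemia read on Giemsa-stained, methanol-fixed tail-blood thin smears. Inhibition is relative to untreated mice, taken as 100% growth.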

The test system of series [13] is Plasmodium berghei. The series is described as follows: Antimalarial activity against Plasmodium berghei NK65 infected in mouse assessed as reduction in parasitemia at 5 mg/kg, po administered daily for 3 consecutive days starting 24 hrs post inoculum challenge containing parasitized red blood cells measured on day 7 by giemsa staining based microscopic method. The format is functional. In a few lines: as §2

In series [14] the test system is Plasmodium berghei. The series can be described thus: Antimalarial activity against Plasmodium berghei NK65 infected in mouse assessed as reduction in parasitemia at 5 mg/kg, po administered daily for 3 consecutive days starting 24 hrs post inoculum challenge containing parasitized red blood cells measured on day 9 by giemsa staining based microscopic method. The class given is functional. In outline: as §2

Series [15] concerns Plasmodium berghei. The series is described as follows: Antimalarial activity against Plasmodium berghei NK65 infected in mouse assessed as reduction in parasitemia at 5 mg/kg, po administered daily for 3 consecutive days starting 24 hrs post inoculum challenge containing parasitized red blood cells measured on day 11 by giemsa staining based microscopic method. The class given is functional. In outline: as §2

pIC50: −log10 of the molar value. Some results are limits rather than exact numbers.

Dihydroorotate dehydrogenase (quinone), mitochondrial (Homo sapiens), sequence (Q02127 whole entry): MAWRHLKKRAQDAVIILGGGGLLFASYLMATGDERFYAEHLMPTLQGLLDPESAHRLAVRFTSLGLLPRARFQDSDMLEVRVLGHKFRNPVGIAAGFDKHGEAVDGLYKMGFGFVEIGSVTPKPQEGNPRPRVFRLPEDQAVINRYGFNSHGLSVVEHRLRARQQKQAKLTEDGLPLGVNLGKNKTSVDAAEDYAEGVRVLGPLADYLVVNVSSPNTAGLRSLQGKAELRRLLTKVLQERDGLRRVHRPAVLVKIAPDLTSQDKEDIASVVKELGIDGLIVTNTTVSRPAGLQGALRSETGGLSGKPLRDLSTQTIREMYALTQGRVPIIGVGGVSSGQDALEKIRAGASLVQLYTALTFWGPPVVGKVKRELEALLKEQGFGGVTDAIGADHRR

As to `Cc1cc(Nc2ccc(Cl)cc2)n2nc(C(F)(F)F)cc2n1`, the pIC50 is 4.30 in [1], 4.17 in series [2] and 4.64 in series [7]. Besides, the CC50 at 24 h in series [3] was 67.5 µM. For the same molecule, the selectivity ratio in series [4] worked out at 1.3; in [5] it was 1. Besides, the Activity in [6] was 121%; in series [8], 52%.

`COc1cc(Nc2cc(C)nc3cc(C(F)(F)F)nn23)cc(OC)c1`: the pIC50 in [1] is under 3.85; in [2], under 3.85; in series [7] it was under 3.40. Besides, the CC50 at 24 h in series [3] turned out to be 256 µM. Further, the values for the Activity in series [6] and in [8] were 95% and 57%, respectively.

With `Cc1cc(Nc2ccc(C(F)(F)F)cc2)n2nc(C(F)(F)F)cc2n1`, the pIC50 is 4.33 in series [1], 4.51 in [2] and under 4.00 in series [7]. The CC50 at 24 h in [3] is 108 µM. Further, the selectivity ratio in [4] came out at 2.3; in series [5], 3.5. The Activity in [6] was found to be 95%; in series [8], 33%.

For the molecule `Cc1cc(Nc2ccccc2C(F)(F)F)n2nc(C)cc2n1`, the results for the pIC50 in series [1] and in series [2] were 4.37 and 4.31, respectively. Further, the CC50 at 24 h in series [3] was 105 µM. Also, the results for the selectivity ratio in series [4] and in [5] were 2.5 and 2.1, respectively. The figures for the Activity in [6] and in series [8] were 96% and 94%, respectively.

Consider `COc1cc(Nc2cc(C(F)(F)F)nc3cc(C)nn23)cc(OC)c1`, for which the pIC50 in series [1] and in series [9] was 5.07 throughout. For the same molecule, the CC50 at 24 h in [3] is over 2840 µM. For the same molecule, the selectivity ratio in series [4] and in series [11] was over 330 in each case. Further, the Activity in series [6] is 104%; in series [8], 77%. In series [10], the solubility result is on record as “Insoluble”.

For the molecule `Cc1cc(Nc2ccc3ccccc3c2)n2nc(C)cc2n1`, the pIC50 in series [1] is 5.29; in series [7] it was 5.40; in series [9] it was 5.29. In addition, the CC50 at 24 h in series [3] stood at 406 µM. In addition, the selectivity ratio in series [4] and in [11] was 79.6 in each case. Further, the Activity in [6] was found to be 71.9%; in [8], 41%. Also, the inhibition in vivo at 5 mg/kg in series [12] was 50%; in [13], 40%; in series [14] it was 53%; in [15], 65%. Also, in series [10], the solubility result was “Insoluble”.

Take `Cc1cc2nc(C(F)(F)F)cc(Nc3ccccc3)n2n1`: the pIC50 in series [1] and in series [9] was 4.77 each time. The CC50 at 24 h in series [3] stood at 261 µM. The selectivity ratio in series [4] and in series [11] was 15.2 in each case. In addition, the Activity in [6] was 122%; in series [8], 77%. Further, the solubility entry in [10] is “Insoluble”.

For `Cc1cc(Nc2ccccc2)n2nc(C)cc2n1`, the pIC50 in series [1] was 4.17; in series [2], 4.03. Moreover, in series [3], the CC50 at 24 h was found to be 315 µM. Further, the selectivity ratio in series [4] is 4.7; in series [5], 3.4. Also, the Activity in [6] turned out to be 104%; in [8], 66%.

Turning to `Cc1cc(Nc2ccccc2)n2nc(C(F)(F)F)cc2n1`, the pIC50 in [1] and in [2] was under 3.77 each time. Further, in series [3], the CC50 at 24 h stood at 856 µM. Further, the Activity was determined as 113% in series [6] and 88% in series [8].

For `Cc1cc(Nc2ccccc2C(F)(F)F)n2nc(C(F)(F)F)cc2n1`, the pIC50 in [1] was 4.30; in series [2], 4.35. Also, the CC50 at 24 h in [3] came out at 228 µM. The selectivity ratio in series [4] came out at 4.6; in series [5] it was 5.1. The Activity in [6] came to 93%; in series [8], 48%.

Turning to `Cc1cc(Nc2ccc(Cl)cc2)n2nc(C)cc2n1`, the values for the pIC50 in series [1] and in series [2] were 4.59 and 4.63, respectively. The CC50 at 24 h in series [3] is 566 µM. In addition, the selectivity ratio came to 22 in series [4] and 24.1 in series [5]. The Activity in series [6] was 95%; in [8] it was 74%.

As for `CCN(CC)Cc1cc(Nc2ccnc3cc(Cl)ccc23)ccc1O` [AMODIAQUINE], the pIC50 was 8.22 in [1], under 3.40 in [7] and 8.22 in series [9]. Further, in series [8], the Activity came out at 79%. Also, the inhibition in vivo at 5 mg/kg in [12], in series [13], in [14] and in series [15] was 100% throughout.

Take `Cc1cc2nc(C(F)(F)F)cc(Nc3ccc4ccccc4c3)n2n1`: the pIC50 is 5.00 in [1], 6.80 in series [7] and 5.00 in [9]. Moreover, the CC50 at 24 h in series [3] turned out to be 2340 µM. Also, the selectivity ratio in [4] and in [11] was 234 each time. The Activity stood at 101% in series [6] and 60% in series [8]. The inhibition in vivo at 5 mg/kg in series [12] came to 25%; in series [13] it was 1%; in [14], 4%; in series [15], 29%. Moreover, the solubility entry in series [10] is “Insoluble”.

For `COc1cc(Nc2cc(C)nc3cc(C)nn23)cc(OC)c1`, the figures for the pIC50 in series [1], in series [2] and in series [7] were 4.57, 4.67 and under 3.40, respectively. In series [3], the CC50 at 24 h came to 188 µM. Further, the selectivity ratio in series [4] stood at 7; in series [5], 8.7. Also, the Activity in [6] amounted to 80%; in [8] it was 42%.

Regarding `Cc1cc(Nc2ccc3ccccc3c2)n2nc(C(F)(F)F)nc2n1`, in series [3], the CC50 at 24 h worked out at 425 µM. The selectivity ratio in [4] and in series [5] was 18.5 each time. Besides, in [7], the pIC50 was 6.15. Further, the Activity in series [8] was 37%.

Regarding `Cc1cc(Nc2ccc(C(F)(F)F)cc2)n2nc(C)cc2n1`, the negative-log IC50 (pIC50) in series [1] is 4.80; in series [2] it was 5.07; in series [7], 4.62. Also, the CC50 at 24 h in series [3] came to 85 µM. The selectivity ratio in [4] came to 5.4; in series [5], 10. Moreover, the results for the Activity in series [6] and in series [8] were 88% and 34.3%, respectively.
